We go through 6 molecules from ChEMBL document CHEMBL1152300, “Ligand specificity of constitutive androstane receptor as probed by induced-fit docking and mutagenesis” (J Med Chem, 2008).

In data set [1] the target is T1, Nuclear receptor subfamily 1 group I member 3 (Mus musculus, UniProt O35627, F171L). The note with it: HEK293, mouse.
Data set [2] deals with T2, Nuclear receptor subfamily 1 group I member 3 (Mus musculus, UniProt O35627).
T2 sequence (O35627 whole entry): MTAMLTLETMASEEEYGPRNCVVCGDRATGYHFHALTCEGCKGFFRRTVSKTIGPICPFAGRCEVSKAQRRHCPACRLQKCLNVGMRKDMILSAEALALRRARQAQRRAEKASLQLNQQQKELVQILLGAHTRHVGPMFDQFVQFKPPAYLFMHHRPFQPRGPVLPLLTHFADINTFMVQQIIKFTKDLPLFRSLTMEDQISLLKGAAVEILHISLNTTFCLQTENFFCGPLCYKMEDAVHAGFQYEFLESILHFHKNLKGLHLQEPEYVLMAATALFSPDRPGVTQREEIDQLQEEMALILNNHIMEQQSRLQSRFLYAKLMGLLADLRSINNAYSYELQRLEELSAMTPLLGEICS
Briefly: Activation of mouse CAR. In short, it runs like this:
(§1)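 GAL4-DBD fused to mouse CAR LBD (residues 118-358), wild-type or point mutant, cotransfected with UASx4-tk-luc reporter and pCMVβ into HEK293 cells. Cells were exposed to final 1 µM, 2 µM or 10 µM test chemical, or 0.1% v/v DMSO, for 24 h after transfection. Luciferase was normalized to β-galactosidase and set against empty GAL4 vector (=1.0). Mean ± standard deviation, three independent experiments.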

Data set [3] has as its target T3, Nuclear receptor subfamily 1 group I member 3 (Mus musculus, UniProt O35627, S251L). Particulars: HEK293, mouse, read-out: Activity; call rule not given here.
Data set [4] deals with T4, mouse CAR (NR1I3), wild type (Mus musculus, UniProt O35627).
T4 sequence (O35627 whole entry): T2 sequence (O35627 whole entry)
Briefly: Activation of wild type mouse CAR expressed in HEK293 cells at 10 uM by mammalian one-hybrid assay. The format is cell-based. Particulars: HEK293 cells expressing wild type mouse CAR, read-out: FC. The gist of the method: (§2)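 GAL4 DBD fused to mouse CAR LBD (residues 118-358), wild type or point mutant, cotransfected with UASx4-tk-luc reporter and pCMVβ into HEK293 cells. Cells cultured with DMSO (0.1% v/v) or compound (final 1, 2 or 10 µM). Lysed 24 h post-transfection. Luciferase normalized to β-galactosidase, expressed relative to empty GAL4 vector (=1.0). Mean ± SD, three independent experiments.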

Data set [5] deals with T4, mouse CAR (NR1I3), wild type. Briefly: Activation of wild type mouse CAR expressed in HEK293 cells at 1 uM by mammalian one-hybrid assay. The format is cell-based. Particulars: HEK293 cells expressing wild type mouse CAR, read-out: FC. In short, it runs like this:
as §2

Data set [6] deals with Nuclear receptor subfamily 1 group I member 3 (Mus musculus, UniProt O35627, L253F). Briefly: Effect on steroid receptor coactivator 1 binding to mouse CAR L253F mutant […] at 1 uM by yeast two-hybrid assay. The format is cell-based. The note with it: read-out: Activity. In short, it runs like this:
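Yeast two-hybrid assay. Yeast co-expressing wild-type or mutant mouse CAR LBD and the SRC-1 partner were selected on SD plates lacking leucine and tryptophan. Random colonies were pooled and amplified, then treated with DMSO or test chemical for 3.5 h. β-galactosidase activity was normalized to cell density and set relative to wild-type mCAR + SRC-1 with DMSO (=100). Mean ± standard deviation of two determinations, each in triplicate.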

The target in data set [7] is Nuclear receptor subfamily 1 group I member 3 (Mus musculus, UniProt O35627, T350M). As to the kind of experiment: Decrease in mouse CAR T350M mutant activation expressed in HEK293 cells at 1 uM by mammalian one-hybrid assay. The format is cell-based. Particulars: read-out: Activity. In short, it runs like this: as §2
The target in data set [8] is Nuclear receptor subfamily 1 group I member 3 (Mus musculus, UniProt O35627, L212A). Briefly: Activation of mouse CAR L212A mutant expressed in HEK293 cells at 1 uM by mammalian one-hybrid assay. The format is cell-based. Particulars: hek293, 1 µM. In short, it runs like this: as §2
Data set [9] addresses Nuclear receptor subfamily 1 group I member 3 (Mus musculus, UniProt O35627, N175A). As to the kind of experiment: Effect on nuclear co-repressor receptor binding to mouse CAR N175A mutant […] at 1 uM by yeast two-hybrid assay. The format is cell-based. Particulars: read-out: Activity. The gist of the method: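 Yeast expressing wild-type or mutant mouse CAR LBD plus NCoR, selected on SD plates lacking leucine and tryptophan. Pooled colonies treated with DMSO or compound for 3.5 h. β-Galactosidase activity normalized to cell density. Reference is 10 µM androstenol (=100). Mean ± SD of two independent determinations, each in triplicate.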

The target of data set [10] is T5, Nuclear receptor subfamily 1 group I member 3 (Mus musculus, UniProt O35627, T350A). As to the kind of experiment: Decrease in steroid receptor coactivator 1 binding to mouse CAR T350A mutant […] at 1 uM by yeast two-hybrid assay. The format is cell-based. The note with it: read-out: Activity. In short, it runs like this:
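Yeast expressing wild-type or mutant mouse CAR LBD plus SRC-1, selected on SD plates lacking leucine and tryptophan. Pooled colonies treated with DMSO or compound for 3.5 h. β-Galactosidase activity normalized to cell density. Reference is wild-type CAR + SRC-1 with DMSO (=100). Mean ± SD of two independent determinations, each in triplicate.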

The target in data set [11] is T6, Nuclear receptor subfamily 1 group I member 3 (Mus musculus, UniProt O35627, I252L). As to the kind of experiment: Activation of mouse CAR I252L mutant expressed in HEK293 cells at 1 uM by mammalian one-hybrid assay. The format is cell-based. The note with it: hek293, 1 µM. The gist of the method:
as §2

Data set [12] has as its target T5, Nuclear receptor subfamily 1 group I member 3. Briefly: Activation of mouse CAR T350A mutant expressed in HEK293 cells at 10 uM by mammalian one-hybrid assay. The format is cell-based. The note with it: hek293, 10 µM. The gist of the method:
as §2

Data set [13] concerns the target T4, mouse CAR (NR1I3), wild type. Briefly: Decrease in wild type mouse CAR activation expressed in HEK293 cells at 10 uM by mammalian one-hybrid transactivation assay. The format is cell-based. The note with it: HEK293 cells expressing wild type mouse CAR, read-out: Activity. The gist of the method: as §2
For data set [14], the target named is T1, Nuclear receptor subfamily 1 group I member 3. Briefly: Decrease in mouse CAR F171L mutant activation expressed in HEK293 cells at 2 uM by mammalian one-hybrid assay. The format is cell-based. Particulars: read-out: Activity. The gist of the method: as §1
Data set [15] has as its target T6, Nuclear receptor subfamily 1 group I member 3. As to the kind of experiment: Enhancement of steroid receptor coactivator 1 binding to mouse CAR I252L mutant […] at 2 uM by yeast two-hybrid assay. The format is cell-based. The gist of the method:
(§3)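 Yeast two-hybrid: yeast expressing wild-type or mutant mouse CAR LBD plus SRC-1 or NCoR, selected on SD medium lacking Leu and Trp. Pooled colonies treated with DMSO or test chemical for 3.5 h. β-Galactosidase normalized to cell density. SRC-1 reference: wild-type + DMSO = 100. NCoR reference: 10 µM androstenol = 100. Mean ± SD, two independent determinations, each in triplicate.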

In data set [16] the target is T2, Nuclear receptor subfamily 1 group I member 3. As to the kind of experiment: Activation of wild type mouse CAR expressed in HEK293 cells at 2 uM by mammalian one-hybrid assay. Particulars: hek293, 2 µM. The format is cell-based. In short, it runs like this:
as §1

The target in data set [17] is T5, Nuclear receptor subfamily 1 group I member 3. As to the kind of experiment: Decrease in mouse CAR T350A mutant activation expressed in HEK293 cells at 2 uM by mammalian one-hybrid assay. The format is cell-based. The note with it: read-out: Activity. In short, it runs like this:
as §1

In data set [18] the target is T3, Nuclear receptor subfamily 1 group I member 3. Briefly: Decrease in steroid receptor coactivator 1 binding to mouse CAR S251L mutant […] at 2 uM by yeast two-hybrid assay. The format is cell-based. Particulars: read-out: Activity. In short, it runs like this:
as §3

The target in data set [19] is Nuclear receptor subfamily 1 group I member 3 (Mus musculus, UniProt O35627, Y336A). Briefly: Activation of mouse CAR Y336A mutant expressed in HEK293 cells at 10 uM by mammalian one-hybrid assay. Particulars: hek293, 10 µM. The format is cell-based. The gist of the method:
as §2

T3 sequence (O35627 whole entry S251L): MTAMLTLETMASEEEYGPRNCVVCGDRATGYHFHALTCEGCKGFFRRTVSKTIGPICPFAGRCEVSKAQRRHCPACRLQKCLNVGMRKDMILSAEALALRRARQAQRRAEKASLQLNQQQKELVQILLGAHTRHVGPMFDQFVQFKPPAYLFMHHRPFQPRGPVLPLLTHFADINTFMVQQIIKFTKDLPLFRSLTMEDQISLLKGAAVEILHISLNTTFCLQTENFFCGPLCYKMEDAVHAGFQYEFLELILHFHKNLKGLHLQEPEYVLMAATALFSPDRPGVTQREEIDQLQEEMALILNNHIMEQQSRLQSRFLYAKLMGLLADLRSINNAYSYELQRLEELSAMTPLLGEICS
T1 sequence (O35627 whole entry F171L): as the sequence (O35627 whole entry S251L) above, with F171L, L251S counted along it
T5 sequence (O35627 whole entry T350A, the tested form may be a part): as the sequence (O35627 whole entry S251L) above, with L251S, T350A counted along it
T6 sequence (O35627 whole entry I252L): as the sequence (O35627 whole entry S251L) above, with L251S, I252L counted along it
Nuclear receptor subfamily 1 group I member 3 (Mus musculus, UniProt O35627, T350M), sequence (O35627 whole entry T350M): as the sequence (O35627 whole entry S251L) above, with L251S, T350M counted along it
Nuclear receptor subfamily 1 group I member 3 (Mus musculus, UniProt O35627, L212A), sequence (O35627 whole entry L212A, the tested form may be a part): as the sequence (O35627 whole entry S251L) above, with L212A, L251S counted along it
Nuclear receptor subfamily 1 group I member 3 (Mus musculus, UniProt O35627, Y336A), sequence (O35627 whole entry Y336A): as the sequence (O35627 whole entry S251L) above, with L251S, Y336A counted along it
Nuclear receptor subfamily 1 group I member 3 (Mus musculus, UniProt O35627, N175A), sequence (O35627 whole entry N175A, the tested form may be a part): as the sequence (O35627 whole entry S251L) above, with N175A, L251S counted along it
Nuclear receptor subfamily 1 group I member 3 (Mus musculus, UniProt O35627, L253F), sequence (O35627 whole entry L253F, the tested form may be a part): as the sequence (O35627 whole entry S251L) above, with L251S, L253F counted along it

`COc1ccc(C(=O)CCCc2ccccc2)cc1` registered an activity at 10 µM in data set [1] of under 50%. In addition, the Activity result in data set [2] is given as “Active”.

`COc1ccccc1CC(CC(=O)Cc1ccccc1)OC` (stereo not given): the inhibition at 10 µM in data set [3] was under 50%. In data set [4], the fold induction at 10 µM is 2. For the same molecule, in data set [5], the fold induction at 1 µM turned out to be 2. In addition, the Activity result in data set [2] is given as “Active”.

In the case of `Clc1cnc(Oc2ccc(Oc3ncc(Cl)cc3Cl)cc2)c(Cl)c1`, the activity at 1 µM in data set [6] and in data set [9] was under 50% each time. Further, the inhibition at 1 µM is 50% in [7] and at least 50% in data set [10]. Also, the fold induction at 10 µM in [4] stood at 2. Moreover, the Activity in data set [8] and in data set [11] was under 50% in each case. Besides, in [5], the fold induction at 1 µM turned out to be 2.

With `C[C@]12CC[C@@H](O)C[C@@H]1CC[C@@H]1[C@@H]2CC[C@]2(C)C=CC[C@@H]12` [ANDROSTENOL], in data set [1], the activity at 10 µM was under 50%. Further, in data set [12], the Activity was under 50%. Further, the inhibition at 10 µM in data set [13] is over 60%.

On to `Clc1ccccc1C(c1ccccc1)(c1ccccc1)n1ccnc1` [CLOTRIMAZOLE], for which the values for the inhibition at 2 µM in data set [14], in data set [17] and in data set [18] were 50%, under 50% and at least 50%, respectively. The Activity entry in [15] is listed as “>= 50%”; in data set [16], 40%.

`COc1ccc(C(c2ccc(OC)cc2)C(Cl)(Cl)Cl)cc1` [METHOXYCHLOR]: the values for the Activity in [16] and in data set [19] were 40% and under 50%, respectively. The inhibition at 10 µM in data set [3] was under 50%.
